Results: ChEMBL document CHEMBL5370639, “Structure-Based Lead Optimization of Enterovirus D68 2A Protease Inhibitors” (J Med Chem, 2023)

Experiments:
[1] = Inhibition of Enterovirus D68 US/KY/14-18953 2A protease expressed in Escherichia coli BL21(DE3) using Dabcyl-KIRIVNT/GPGEGGE-Edans as substrate incubated for 2 hrs by FRET assay
enterovirus D68 [2] = assay: Antiviral activity against enterovirus D68 US/MO/14-18947 infected in human RD cells assessed as reduction in virus induced cytopathic effect by neutral red staining based CPE assay; type: functional, organism-based; settings: Enterovirus D, US/MO/14-18947, RD
In short: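 RD cells seeded overnight to ~90% confluency, washed with PBS containing Mg/Ca, infected with virus in DMEM/2% FBS/30 mM MgCl2 for at least 1 h at 33 °C, then compound added. Cells stained with 66 μg/mL neutral red for 2 h; uptake read at 540 nm. EC50 from dose-response fit; mean ± SD of two independent experiments, three repeats each.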

[3] = Cytotoxicity against human RD cells assessed as reduction in cell viability by neutral red staining based CPE assay; type: toxicity; settings: RD cells
In short: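 Uninfected RD cells, grown overnight to ~90% confluency, treated with compound under otherwise the same handling as the antiviral assay. Viability by neutral red uptake (66 μg/mL, 2 h, absorbance 540 nm). CC50 from best-fit dose-response curve; mean ± SD of two independent experiments, three repeats each.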

[4] = Binding affinity to Enterovirus D68 US/KY/14-18953 2A protease expressed in Escherichia coli BL21(DE3) assessed as inhibition constant using Dabcyl-KIRIVNT/GPGEGGE-Edans as substrate incubated for 2 hrs by FRET assay
In short: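 Progression-curve kinetics: FRET substrate at 40 μM final in 50 mM Tris pH 7.0, 100 mM NaCl, 2 mM DTT, 10% glycerol with varying inhibitor; reaction started by adding 2Apro to 0.4 μM final. Fluorescence (ex 360/40, em 460/40 nm) read every 71 s for 2 h at 30 °C. Curves fitted by the Morrison equation or an earlier-described equation.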

enterovirus D68 [5] = assay: Antiviral activity against enterovirus D68 US/MO/14-18947 infected in human RD cells assessed as reduction in virus plaque formation measured after 3 days by neutral red staining assay; type: functional, organism-based; settings: Enterovirus D, US/MO/14-18947, RD, 72 h
In short: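 RD cells infected with virus in DMEM/2% FBS/30 mM MgCl2 for at least 1 h at 33 °C, then given compound under a 1.2% avicel microcrystalline cellulose overlay. Cells stained after 3 days and plaques counted. EC50 from curve fitting; mean ± SD of two repeats.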

Row | SMILES | IC50 [1] [nM] | EC50 (enterovirus D68 [2]) [nM] | CC50 [3] [nM] | Ki [4] [nM] | EC50 (enterovirus D68 [5]) [nM]
1 | CC(C)(C)[C@H](NC(=O)CC12CC3CC(CC(C3)C1)C2)C(=O)N1C[C@@H]2CCC[C@@H]2[C@H]1C(=O)NC1(C(=O)C(=O)NC2CC2)CCCCC1 | 740 | 1010 | > 150000 |  | 
2 | CC(C)(C)Oc1ccc(C[C@H](NC(=O)[C@@H]2[C@H]3CCC[C@H]3CN2C(=O)[C@@H](NC(=O)CC23CC4CC(CC(C4)C2)C3)C(C)(C)C)C(=O)C(=O)NC2CC2)cc1 | 180 | 1730 | 9790 |  | 
3 | CCC[C@H](NC(=O)[C@@H]1[C@H]2CCC[C@H]2CN1C(=O)[C@@H](NC(C)=O)C(C)(C)C)C(=O)C(=O)NC1CC1 | 940 | 4650 | > 150000 |  | 
4 | CC(C)(C)[C@H](NC(=O)CC12CC3CC(CC(C3)C1)C2)C(=O)N1C[C@@H]2CCC[C@@H]2[C@H]1C(=O)N[C@@H](Cc1ccc(F)cc1)C(=O)C(=O)NC1CC1 | 150 | 190 | 14100 |  | 
5 | CC(C)(C)[C@H](NC(=O)CC12CC3CC(CC(C3)C1)C2)C(=O)N1C[C@@H]2CCC[C@@H]2[C@H]1C(=O)NC1(C(=O)C(=O)NC2CC2)CCC1 | 4810 | 3230 | > 150000 |  | 
6 | CCC[C@H](NC(=O)[C@@H]1[C@H]2CCC[C@H]2CN1C(=O)[C@@H](NC(=O)NC12CC3CC(CC(C3)C1)C2)C(C)(C)C)C(=O)C(=O)NC1CC1 | 160 | 700 | 42200 |  | 
7 | CCC[C@H](NC(=O)[C@@H]1[C@H]2CCC[C@H]2CN1C(=O)[C@@H](NC(=O)/C=C/c1ccccc1)C(C)(C)C)C(=O)C(=O)NC1CC1 | 760 | 3990 | > 150000 |  | 
8 | CCC[C@H](NC(=O)[C@@H]1[C@H]2CCC[C@H]2CN1C(=O)[C@@H](NC(=O)OCc1ccccc1)C(C)(C)C)C(=O)C(=O)NC1CC1 | 760 | 2900 | > 150000 |  | 
9 | CC(C)(C)[C@H](NC(=O)CC12CC3CC(CC(C3)C1)C2)C(=O)N1C[C@@H]2CCC[C@@H]2[C@H]1C(=O)N[C@H](C(=O)C(=O)NC1CC1)c1ccccc1 | 230 | 570 | 35800 |  | 
10 | CC(C)(C)[C@H](NC(=O)CC12CC3CC(CC(C3)C1)C2)C(=O)N1C[C@@H]2CCC[C@@H]2[C@H]1C(=O)N[C@@H](Cc1ccc(F)cc1)C(=O)c1nc2ccccc2s1 | > 20000 | > 30000 | > 150000 |  | 
11 | CC(C)(C)[C@H](NC(=O)CC12CC3CC(CC(C3)C1)C2)C(=O)N1C[C@@H]2CCC[C@@H]2[C@H]1C(=O)N[C@@H](Cc1c[nH]c2ccccc12)C(=O)C(=O)NC1CC1 | 180 | 280 | > 150000 |  | 
12 | CCC[C@@H](C#N)NC(=O)[C@@H]1[C@H]2CCC[C@H]2CN1C(=O)[C@@H](NC(=O)CC12CC3CC(CC(C3)C1)C2)C(C)(C)C | 1320 | 3920 | > 150000 |  | 
13 | CCC[C@H](NC(=O)[C@@H]1[C@H]2CCC[C@H]2CN1C(=O)[C@@H](NC(=O)CC1CCCC1)C(C)(C)C)C(=O)C(=O)NC1CC1 | 100 | 700 | > 150000 |  | 
14 | CC(C)(C)[C@H](NC(=O)CC12CC3CC(CC(C3)C1)C2)C(=O)N1C[C@@H]2CCC[C@@H]2[C@H]1C(=O)N[C@H](C(=O)C(N)=O)C1CCCCC1 | 190 | 140 | > 150000 |  | 
15 | CCC[C@H](NC(=O)[C@@H]1[C@H]2CCC[C@H]2CN1C(=O)[C@@H](NC(=O)[C@@H](NC(=O)OCc1ccccc1)C1CCCCC1)C(C)(C)C)C(=O)C(=O)NC1CC1 | 360 | 830 | > 150000 |  | 
16 | CCC[C@H](NC(=O)[C@@H]1[C@H]2CCC[C@H]2CN1C(=O)[C@@H](NC(=O)NC(C)(C)C)C(C)(C)C)C(=O)C(=O)NC1CC1 | 1160 |  |  |  | 
17 | CC(C)C[C@H](NC(=O)[C@@H]1[C@H]2CCC[C@H]2CN1C(=O)[C@@H](NC(=O)CC12CC3CC(CC(C3)C1)C2)C(C)(C)C)C(=O)C(=O)NC1CC1 | 260 | 260 | 26300 |  | 
18 | CCC[C@H](NC(=O)[C@@H]1[C@H]2CCC[C@H]2CN1C(=O)[C@@H](NC(=O)Cc1ccccc1)C(C)(C)C)C(=O)C(=O)NC1CC1 | 250 | 1970 | > 150000 |  | 

Row | SMILES | IC50 [1] [nM] | EC50 (enterovirus D68 [2]) [nM] | CC50 [3] [nM] | Ki [4] [nM] | EC50 (enterovirus D68 [5]) [nM]
19 | CC(C)(C)[C@H](NC(=O)CC12CC3CC(CC(C3)C1)C2)C(=O)N1C[C@@H]2CCC[C@@H]2[C@H]1C(=O)N[C@H](C=O)Cc1ccc(F)cc1 | 1820 | 1300 | 17300 | 276 | 
20 | CCC[C@H](NC(=O)[C@@H]1[C@H]2CCC[C@H]2CN1C(=O)[C@@H](NC(=O)CC12CC3CC(CC(C3)C1)C2)C(C)(C)C)C(=O)C(=O)NC1CC1 | 80 | 160 | 36200 | 58.6 | 
21 | CC(C)(C)[C@H](NC(=O)[C@@H]1[C@H]2CCC[C@H]2CN1C(=O)[C@@H](NC(=O)CC12CC3CC(CC(C3)C1)C2)C(C)(C)C)C(=O)C(=O)NC1CC1 | > 20000 | > 30000 | > 150000 |  | 
22 | COC[C@H](NC(=O)[C@@H]1[C@H]2CCC[C@H]2CN1C(=O)[C@@H](NC(=O)CC12CC3CC(CC(C3)C1)C2)C(C)(C)C)C(=O)C(=O)NC1CC1 | 120 | 2290 | 23200 |  | 
23 | CC(C)(C)[C@H](NC(=O)CC12CC3CC(CC(C3)C1)C2)C(=O)N1C[C@@H]2CCC[C@@H]2[C@H]1C(=O)N[C@@H](CC1CC1)C(=O)C(=O)NC1CC1 | 140 | 230 | 34900 |  | 
24 | CCC(C)[C@H](NC(=O)[C@@H]1[C@H]2CCC[C@H]2CN1C(=O)[C@@H](NC(=O)CC12CC3CC(CC(C3)C1)C2)C(C)(C)C)C(=O)C(=O)NC1CC1 (some centres undefined) | 150 | 160 | > 150000 |  | 13.5
25 | CCC[C@H](NC(=O)[C@H](CC1CCCCC1)NC(=O)[C@@H](NC(=O)CC12CC3CC(CC(C3)C1)C2)C(C)(C)C)C(=O)C(=O)NC1CC1 |  | > 290 | 290 |  | 
26 | CCC[C@H](NC(=O)[C@@H](NC(=O)[C@@H](NC(=O)CC12CC3CC(CC(C3)C1)C2)C(C)(C)C)C1CCCCC1)C(=O)C(=O)NC1CC1 |  | > 1840 | 1840 |  | 
27 | CCC[C@H](NC(=O)[C@@H]1[C@H]2CCC[C@H]2CN1C(=O)[C@@H](NC(=O)CC1C2CC3CC(C2)CC1C3)C(C)(C)C)C(=O)C(=O)NC1CC1 (some centres undefined) | 120 | 180 | > 150000 |  | 
28 | CC(C)[C@H](NC(=O)[C@@H]1[C@H]2CCC[C@H]2CN1C(=O)[C@@H](NC(=O)CC12CC3CC(CC(C3)C1)C2)C(C)(C)C)C(=O)C(=O)NC1CC1 | 90 | 160 | > 150000 |  | 
29 | CCC[C@H](NC(=O)[C@@H]1[C@H]2CCC[C@H]2CN1C(=O)[C@@H](NC(=O)CC1CCCCC1)C(C)(C)C)C(=O)C(=O)NC1CC1 | 90 | 380 | > 150000 |  | 
30 | CCC[C@H](NC(=O)[C@@H]1[C@H]2CCC[C@H]2CN1C(=O)OCc1ccccc1)C(=O)C(=O)NC1CC1 | 4350 | 25900 | > 150000 |  | 
31 | CC(C)(C)[C@H](NC(=O)CC12CC3CC(CC(C3)C1)C2)C(=O)N1C[C@@H]2CCC[C@@H]2[C@H]1C(=O)N[C@H](C(=O)C(=O)NC1CC1)c1ccc(F)cc1 | 350 | 780 | 24100 |  | 
32 | CCC[C@H](NC(=O)[C@@H]1[C@H]2CCC[C@H]2CN1C(=O)[C@@H](NC(=O)CC1CCC(F)(F)CC1)C(C)(C)C)C(=O)C(=O)NC1CC1 | 140 | 750 | > 50000 |  | 
33 | CC(C)(C)[C@H](NC(=O)CC12CC3CC(CC(C3)C1)C2)C(=O)N1C[C@@H]2CCC[C@@H]2[C@H]1C(=O)N[C@@H](Cc1ccsc1)C(=O)C(=O)NC1CC1 | 120 | 240 | 28200 |  | 
34 | CC(C)(C)[C@H](NC(=O)NC12CC3CC(CC(C3)C1)C2)C(=O)N1C[C@@H]2CCC[C@@H]2[C@H]1C(=O)N[C@@H](Cc1ccc(F)cc1)C(=O)C(=O)NC1CC1 | 160 | 350 | 21300 |  | 
35 | CCC[C@H](NC(=O)[C@@H]1[C@H]2CCC[C@H]2CN1C(=O)[C@@H](NC(=O)CC12CC3CC(CC(O)(C3)C1)C2)C(C)(C)C)C(=O)C(=O)NC1CC1 | 400 | 1850 | > 150000 |  | 
